Reference: ChEMBL document CHEMBL4257566, “Design, synthesis and structure-based optimization of novel isoxazole-containing benzamide derivatives as FtsZ modulators” (Eur J Med Chem, 2018)
In brackets after ≈: the same amount, converted by molar mass. Activity calls are given as the source filed them. No cut-off for these calls is given here.

What was measured:
[1] = molecular target: T1, Cell division protein FtsZ (Bacillus subtilis (strain 168)) (UniProt P17865); test: Induction of Bacillus subtilis FtsZ polymerization in presence of GTP by microtiter plate-based light-scattering assay
T1 sequence (whole entry): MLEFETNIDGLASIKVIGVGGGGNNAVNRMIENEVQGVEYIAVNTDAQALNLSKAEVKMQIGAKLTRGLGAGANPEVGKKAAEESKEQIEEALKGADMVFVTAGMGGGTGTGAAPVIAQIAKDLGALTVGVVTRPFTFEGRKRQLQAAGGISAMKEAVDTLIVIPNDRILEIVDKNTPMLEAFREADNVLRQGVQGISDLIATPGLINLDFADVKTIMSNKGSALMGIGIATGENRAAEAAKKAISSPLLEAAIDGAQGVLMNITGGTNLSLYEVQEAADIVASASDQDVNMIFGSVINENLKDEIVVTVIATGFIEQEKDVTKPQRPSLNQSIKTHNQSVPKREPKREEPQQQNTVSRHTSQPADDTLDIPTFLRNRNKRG
Procedure, shortened: (§1)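 Recombinant purified B. subtilis FtsZ (5 µM) with 1 mM GTP in 50 mM MES, 50 mM KCl, 2 mM magnesium acetate, compound 0–10 µg/mL. Polymerization followed as light scattering (A340) continuously at 25 °C for 30 min. DMSO vehicle and a non-FtsZ control were included.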

Staphylococcus aureus [2] = test: Selectivity ratio of MBC for Staphylococcus aureus ATCC 25923 to MIC for Staphylococcus aureus ATCC 25923; type: functional
Staphylococcus aureus [3] = test: Antibacterial activity against Staphylococcus aureus ATCC 25923 after 24 hrs by broth microdilution based CLSI method; type: functional; details: ATCC 25923, 24 h
Staphylococcus aureus [4] = test: Bactericidal activity against Staphylococcus aureus ATCC 25923 incubated for 24 hrs followed by plating onto tryptic soy agar plates and further incubated for 24 hrs by broth microdilution based CLSI method; type: functional; details: ATCC 25923, 24 h
Staphylococcus aureus [5] = test: Bactericidal activity against clinical isolate of penicillin-resistant Staphylococcus aureus incubated for 24 hrs followed by plating onto tryptic soy agar plates and further incubated for 24 hrs by broth microdilution based CLSI method; type: functional
Procedure, shortened: (§2)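 MBC taken from the CLSI broth microdilution plates. These held 2-fold serial dilutions from 64 to 0.125 µg/mL in cation-adjusted Mueller-Hinton broth, seeded with log-phase bacteria and incubated aerobically for 24 h at 37 °C. Well aliquots were plated on TSA and colonies counted after 24 h. MBC is the lowest concentration giving a ≥3-log CFU reduction.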

Staphylococcus aureus [6] = test: Antibacterial activity against methicillin-resistant Staphylococcus aureus ATCC 43300 after 24 hrs by broth microdilution based CLSI method; type: functional; details: ATCC 43300, 24 h
Mus musculus [7] = test: Toxicity in mouse infected with methicillin-resistant Staphylococcus aureus ATCC 43300 assessed as mouse death at 30 mg/kg, ip administered 0.1, 6 hrs postinfection and measured after 1 week; type: organism-based; details: in vivo, 168 h
Procedure, shortened: (§3)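 KM mice (about 20 g) infected i.v. with 5.4 × 10⁷ CFU MRSA in 0.1 mL saline. Dosing i.p. in vehicle of 1% DMAC, 30% TEG, 7% HPβCD in water (final), with a vehicle-only group. Deaths recorded for one week after bacterial inoculation.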

Bacillus pumilus [8] = test: Antibacterial activity against Bacillus pumilus CMCC63202 after 24 hrs by broth microdilution based CLSI method; type: functional; details: CMCC63202, 24 h
Staphylococcus aureus [9] = test: Antibacterial activity against methicillin-resistant Staphylococcus aureus ATCC 43300 infected in mouse assessed as reduction of bacterial burden in blood at 30 mg/kg, ip administered 0.1, 6 hrs postinfection and measured at 24 hrs post last dose; type: functional, organism-based
Bacillus subtilis [10] = test: Antibacterial activity against Bacillus subtilis ATCC 9372 after 24 hrs by broth microdilution based CLSI method; type: functional; details: ATCC 9372, 24 h
Escherichia coli = test: Antibacterial activity against Escherichia coli ATCC 25922 after 24 hrs by broth microdilution based CLSI method; type: functional; details: ATCC 25922, 24 h
Pseudomonas aeruginosa = test: Antibacterial activity against Pseudomonas aeruginosa ATCC 27853 after 24 hrs by broth microdilution based CLSI method; type: functional; details: ATCC 27853, 24 h
Staphylococcus aureus [11] = test: Bactericidal activity against methicillin-resistant Staphylococcus aureus ATCC 43300 assessed as reduction in viable bacterial count at 8 ug/ml after 24 hrs by time-kill assay; type: functional, organism-based
Procedure, shortened: (§4)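 Growing culture diluted to about 10⁶ CFU/mL in CAMH broth containing compound, then shaken at 37 °C. At set times, samples were serially diluted tenfold in CAMH broth and three dilutions plated on TSA. CFU/mL counted after 24 h at 37 °C. Detection limit 10³ CFU/mL. Points are the mean of two independent runs, with SD.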

Staphylococcus aureus [12] = test: Bactericidal activity against methicillin-resistant Staphylococcus aureus ATCC 43300 incubated for 24 hrs followed by plating onto tryptic soy agar plates and further incubated for 24 hrs by broth microdilution based CLSI method; type: functional; details: ATCC 43300, 24 h; procedure, shortened: as §2
HeLa = test: Cytotoxicity in human HeLa cells assessed as reduction in cell viability after 36 hrs by MTT assay; type: cell-based
Procedure, shortened: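 HeLa cells seeded at 10⁴ cells/well and left overnight, then exposed to compound for 36 h. MTT (5 mg/mL solution) added for 4 h at 37 °C, medium replaced by DMSO for 10 min, absorbance read at 570 nm.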

Staphylococcus aureus [13] = test: Bactericidal activity against methicillin-resistant Staphylococcus aureus ATCC 43300 assessed as reduction in viable bacterial count at 1 to 2 times MIC after 12 hrs by time-kill assay; type: functional; procedure, shortened: as §4
[14] = molecular target: T1, Cell division protein FtsZ (Bacillus subtilis (strain 168)); test: Induction of Bacillus subtilis FtsZ polymerization at 10 ug/ml in presence of GTP by microtiter plate-based light-scattering assay; procedure, shortened: as §1
[15] = molecular target: T1, Cell division protein FtsZ (Bacillus subtilis (strain 168)); test: Induction of Bacillus subtilis FtsZ assessed as increase in thickness of polymer size at 10 ug/ml after 20 mins by transmission electron microscopic analysis
Procedure, shortened: (§5)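 Purified B. subtilis FtsZ incubated with or without compound at room temperature for 20 min in polymerization buffer (50 mM MES, 50 mM KCl, 2 mM magnesium acetate, 1 mM GTP). Samples put on glow-discharged Formvar/carbon copper grids, negatively stained with 1% phosphotungstic acid for 1 min, imaged by TEM at 100 kV.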

Bacillus pumilus [16] = test: Potency index, ratio of PC190723 MIC to test compound MIC for Bacillus pumilus CMCC63202 after 24 hrs by broth microdilution based CLSI method; type: functional
Staphylococcus aureus [17] = test: Antibacterial activity against methicillin-resistant Staphylococcus aureus ATCC 43300 infected in mouse assessed as reduction of bacterial burden in blood at 30 mg/kg, ip administered 0.1, 3, 6, 9 and 12 hrs postinfection and measured at 24 hrs post last dose; type: functional, organism-based
Staphylococcus aureus [18] = test: Selectivity ratio of MBC for methicillin-resistant Staphylococcus aureus ATCC 43300 to MIC for methicillin-resistant Staphylococcus aureus ATCC 43300; type: functional
Procedure, shortened: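 Ratio of MBC to MIC. Both come from the same CLSI broth microdilution run: 2-fold dilutions from 64 to 0.125 µg/mL in CAMH broth, 24 h at 37 °C. MIC is the last well without turbidity. MBC is the lowest concentration giving a ≥3-log CFU drop after plating on TSA for 24 h. Ratio 1–2 is read as bactericidal, ≥8 as bacteriostatic.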

[19] = molecular target: T1, Cell division protein FtsZ (Bacillus subtilis (strain 168)); test: Induction of Bacillus subtilis FtsZ assessed as increase in bundling of protofilament at 10 ug/ml after 20 mins by transmission electron microscopic analysis; procedure, shortened: as §5
Staphylococcus aureus [20] = test: Bactericidal activity against methicillin-resistant Staphylococcus aureus ATCC 43300 assessed as reduction in viable bacterial count at 0.5 times MIC after 24 hrs by time-kill assay; type: functional, organism-based; procedure, shortened: as §4
Mus musculus [21] = test: Toxicity in mouse infected with methicillin-resistant Staphylococcus aureus ATCC 43300 assessed as mouse death at 30 mg/kg, ip administered 0.1, 3, 6, 9 and 12 hrs postinfection and measured after 1 week; type: organism-based; details: in vivo, 168 h; procedure, shortened: as §3
Staphylococcus aureus [22] = test: Bactericidal activity against methicillin-resistant Staphylococcus aureus ATCC 43300 assessed as reduction in viable bacterial count at 4 times MIC after 6 hrs by time-kill assay; type: functional, organism-based; procedure, shortened: as §4
[23] = molecular target: T1, Cell division protein FtsZ (Bacillus subtilis (strain 168)); test: Induction of Bacillus subtilis FtsZ assessed as increase in size of polymer at 10 ug/ml after 20 mins by transmission electron microscopic analysis; procedure, shortened: as §5
Bacillus subtilis [24] = test: Potency index, ratio of PC190723 MIC to test compound MIC for antibacterial activity against Bacillus subtilis ATCC 9372 after 24 hrs by broth microdilution based CLSI method
Staphylococcus aureus [25] = test: Antibacterial activity against clinical isolate of penicillin-resistant Staphylococcus aureus after 24 hrs by broth microdilution based CLSI method; type: functional
Bacillus pumilus [26] = test: Antibacterial activity against Bacillus pumilus CMCC63202 assessed as increase in bacterial cell length at 0.5 times MIC after 18 hrs by phase-contrast optical microscopic analysis; type: functional, organism-based
Procedure, shortened: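 Harvested cells resuspended in PBS, spotted on poly-L-lysine (0.1% w/v) coated slides and cell length examined by phase-contrast microscopy at 40 magnification.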

| SMILES | Ratio (Staphylococcus aureus [2]) | MIC (Staphylococcus aureus [3]) | MBC (Staphylococcus aureus [4]) | MBC (Staphylococcus aureus [5]) | MIC (Staphylococcus aureus [6]) | MIC (Bacillus pumilus [8]) | MIC (Bacillus subtilis [10]) | MIC (Escherichia coli) | MIC (Pseudomonas aeruginosa) | MBC (Staphylococcus aureus [12]) | IC50 (HeLa) | Activity [14] | Ratio (Bacillus subtilis [24]) | MIC (Staphylococcus aureus [25]) | other results |
| --- | --- | --- | --- | --- | --- | --- | --- | --- | --- | --- | --- | --- | --- | --- | --- |
| O=C(O)c1cn(C2CC2)c2cc(N3CCNCC3)c(F)cc2c1=O |  |  |  |  |  |  |  |  |  |  |  |  |  |  | Activity [1]: inactive |
| CC[C@H]1OC(=O)[C@H](C)[C@@H](O[C@H]2C[C@@](C)(OC)[C@@H](O)[C@H](C)O2)[C@H](C)[C@@H](O[C@@H]2O[C@H](C)C[C@H](N(C)C)[C@H]2O)[C@](C)(OC)C[C@@H](C)C(=O)[C@H](C)[C@@H](O)[C@]1(C)O [CLARITHROMYCIN] | 32 | 0.125 µg/mL (≈ 0.167 µM) | 4 µg/mL (≈ 5.35 µM) |  |  |  |  |  |  |  |  |  |  |  |  |
| CC(=O)NC[C@H]1CN(c2ccc(N3CCOCC3)c(F)c2)C(=O)O1 [LINEZOLID] |  |  | 32 µg/mL (≈ 94.9 µM) | 32 µg/mL (≈ 94.9 µM) | 1 µg/mL (≈ 2.96 µM) | 1 µg/mL (≈ 2.96 µM) | 1 µg/mL (≈ 2.96 µM) | > 64 µg/mL | > 64 µg/mL | 32 µg/mL (≈ 94.9 µM) |  |  |  |  | Activity (Mus musculus [7]): Non-Toxic; Activity (Staphylococcus aureus [9]): Active; Activity (Staphylococcus aureus [11]): Active |
| CC(C)(C)c1ccc(-c2cc(COc3ccc(F)c(C(N)=O)c3F)no2)cc1 | 2 | 2 µg/mL (≈ 5.18 µM) | 4 µg/mL (≈ 10.4 µM) | 8 µg/mL (≈ 20.7 µM) | 2 µg/mL (≈ 5.18 µM) | 0.03 µg/mL (≈ 0.0776 µM) | 0.015 µg/mL (≈ 0.0388 µM) | > 64 µg/mL | > 64 µg/mL | 2 µg/mL (≈ 5.18 µM) | > 128 µg/mL | Active | 32 | 4 µg/mL (≈ 10.4 µM) | viable count (Staphylococcus aureus [13]): 1000 CFU/mL; Activity [15]: Active; Ratio (Bacillus pumilus [16]): 32; Activity (Staphylococcus aureus [17]): Active; Ratio (Staphylococcus aureus [18]): 1; Activity [19]: Active; Activity (Staphylococcus aureus [20]): inactive; Activity (Mus musculus [21]): Non-Toxic; Activity (Staphylococcus aureus [22]): Active; Activity [23]: Active; Activity (Bacillus pumilus [26]): Active |
| CC(C)(C)c1ccc(-c2cc(COc3ccc(F)c(C(N)=O)c3F)on2)cc1 |  | 8 µg/mL (≈ 20.7 µM) |  |  | 4 µg/mL (≈ 10.4 µM) | 0.25 µg/mL (≈ 0.647 µM) | 0.03 µg/mL (≈ 0.0776 µM) | > 64 µg/mL | > 64 µg/mL |  | > 128 µg/mL | inactive | >16 | 8 µg/mL (≈ 20.7 µM) |  |
